The text below walks through data of ChEMBL document CHEMBL4513216, “Probing the Open Global Health Chemical Diversity Library for Multistage-Active Starting Points for Next-Generation Antimalarials” (ACS Infect Dis, 2020).

The structures appear in SMILES notation.

The series can be described thus: Toxicity liver stage against HepG2, at 10uM. Type of series: cell-based. On the set-up: test concentration 10 uM, cell line HepG2-A16-CD81EGFP. Conditions: human, HepG2-A16-CD81EGFP cells; read-out: INHIBITION
In a few lines:
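Uninfected HepG2-A16-CD81EGFP cells, 3 × 10^3 per well, 1536-well, plated on prespotted compound at 10 μM final, parasite-free screening media added to match infected plates; puromycin 10 μM positive, DMSO 0.5% negative; run in parallel with 48 h PbLuc assay at 37 °C, 5% CO2; viability by CellTiter-Glo luminescence, normalized to controls.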
`Cc1cccc(CNC(=O)C2CCC(=O)N(Cc3ccccc3F)C2)n1` (stereo not drawn): the cytotoxicity at 10 µM is -3.75%.
To `CS(=O)(=O)N1CCN(Cc2ccc(F)cc2Br)CC1` belongs 0.0667%; to `Cc1ccccc1NC(=O)Nc1c[nH]c(=O)[nH]c1=O`, 3.54%.
Next, `COc1ccc2nnc(CCC(=O)Nc3nc4c(s3)CCCCC4)n2n1`: 4.98%.
Turning to `COc1ncccc1C(=O)N1CC(c2nc(-c3ccco3)no2)C1`, the cytotoxicity at 10 µM came out at 4.91%.
Consider `CN(C)CC1CSCCCN1C(=O)c1ccc(-n2cccc2)cc1` (stereo not drawn), for which the cytotoxicity at 10 µM was found to be 10%.
Turning to `COC(C)(CNS(=O)(=O)c1cn(C)cn1)c1ccccc1F` (stereo not drawn), the cytotoxicity at 10 µM was -8.39%.
Next, `COc1ccc(CC(=O)N2CCC3(CC2)CCN(CC(C)C)C3=O)cc1`: 1.11%; `N#Cc1cnc2ccccc2c1N1CCC(C(=O)O)CC1`: 4.28%.
Next, `CCc1ccc(-n2c(=O)[nH]c3nc(N4CCSCC4)ncc3c2=O)cc1`: -4.14%; `CCN(CC)CCCNC(=O)c1nn(CC)cc1Cl`: 10.8%; `CCN(CC)c1ncnc2c(C)nn(CC)c12`: -2.01%.
With `CC(=O)NCCCn1ncc2c(C)cccc21`, the cytotoxicity at 10 µM is 9.68%.
In the case of `Cc1cn[nH]c1C1COCCN1Cc1c[nH]cn1` (stereo not drawn), the cytotoxicity at 10 µM is -1.3%.
For `CC(=O)N1CCCC1c1ccc(CN2CCOCC2)cn1` (stereo not drawn), the cytotoxicity at 10 µM is 5.83%.
Next, `Cc1c(CN2CCCC(n3c(=O)oc4ccccc43)C2)cnn1C` (stereo not drawn): 6.62%; `O=C(NCCCN1CCOCC1)Nc1cnc2cc(Cl)ccc2c1O`: 1.29%; `O=C(c1cnco1)N1C[C@@H]2CC[C@H](Oc3ccccc3F)[C@@H]2C1`: 5.22%.
Turning to `COCCN1C(=O)CO[C@H]2CN(Cc3c[nH]nc3-c3ccccc3)C[C@@H]21`, the cytotoxicity at 10 µM is -4.04%.
On to `CCOC(=O)[C@H]1CNC[C@@H]1C(F)(F)F`, for which the cytotoxicity at 10 µM is 7.06%.
To `O=c1cc(CN(CCO)C2CC2)nc2ccc(Br)cn12` belongs 12.5%; to `O=C(CC1OCCc2ccccc21)NCC1(O)CCCCC1` (stereo not drawn), 1.07%.
On to `CC(C)c1nn(C)c(N(C)C)c1CNC1CCCOc2ccccc21` (stereo not drawn), for which the cytotoxicity at 10 µM is -13.1%.
To `Cc1noc(C(C)N2CCC(c3nc4ccccc4[nH]3)CC2)n1` (stereo not drawn) belongs -6.4%.
`COC(CNC(=O)CNC(=O)c1ccccc1)c1cccc(Cl)c1` (stereo not drawn): the cytotoxicity at 10 µM was 5.61%.
As to `CCc1nc(C2CCCN(c3nccc(N4CCCC4)n3)C2)no1` (stereo not drawn), the cytotoxicity at 10 µM came out at 19%.
Next, `CCOc1cncc(N2CCOCC2)n1`: 3.18%; `CNS(=O)(=O)c1cccc(C(C)NCc2ccc(C)o2)c1` (stereo not drawn): -3.69%; `O=C(CCNS(=O)(=O)c1ccc(F)c(F)c1)NCc1ccoc1`: 11.2%.
Next, `CC(C)(C)c1nnc(CNc2cc(F)ccc2OCC2CCCO2)o1` (stereo not drawn): 3.06%; `O=C(C(CNCc1ccccc1O)c1ccccc1)N1CCOCC1` (stereo not drawn): -0.138%; `COC(=O)N1CCC(NC2CCSCC2)C1` (stereo not drawn): -8.23%.
Next, `COC(=O)c1cccc(NC(=O)CN2CCN(S(C)(=O)=O)CC2)c1`: 11.3%; `O=C(NCc1ccccc1F)N1CCC(C2OCCO2)CC1`: 2.76%.
Take `Cn1cc(C(=O)N[C@@H]2CN(Cc3ccoc3)[C@@H]3CCCO[C@@H]32)cn1`: the cytotoxicity at 10 µM was -104%.
With `CC(C)CNC(=O)[C@H]1CCS(=O)(=O)[C@@H]2CN(c3ncccn3)C[C@H]12`, the cytotoxicity at 10 µM was -110%.
For `Cc1cnc(N2CCC3(C2)CN(S(=O)(=O)C2CC2)C3)nc1`, the cytotoxicity at 10 µM is -106%.
Next, `CS(=O)(=O)N[C@@H]1CCO[C@]2(CCN(C(=O)c3cscn3)C2)C1`: -67.2%.
For `CCS(=O)(=O)N1CC[C@H]2O[C@@H](c3nnc(C)o3)CC[C@H]21`, the cytotoxicity at 10 µM was -63.7%.
Consider `Cc1ccc(N2C[C@H](C(=O)N3CCOCC3)[C@@H]3CCO[C@@H]3C2)nn1`, for which the cytotoxicity at 10 µM was -66.8%.
To `CN(C)CC(=O)N1Cc2ncn(C)c2C(COCC2CCOCC2)C1` (stereo not drawn) belongs -71%; to `O=C(CC1CC1)N1CCC2(CC1)CN(c1ncc(F)cn1)CCO2`, -72.8%; to `CC(C)N(C)[C@@H]1CCN(C(=O)c2ccc[nH]2)[C@H]1Cc1cnn(C)c1`, -72%.
Next, `O=C(c1cscn1)N1CCC2(CCN(Cc3nccs3)CC2)CC1`: -71%; `Cn1ncc2c1C(COCC1CC1)CN(Cc1ccoc1)C2` (stereo not drawn): -1.21%; `O=C(C1CCOCC1)N1CC[C@H]2C[C@@H](c3ccncn3)O[C@@H]2C1`: -0.748%.
Next, `O=C(c1ccncc1)N1CCC2(CC1)CC(Oc1cccnc1)CO2` (stereo not drawn): -3.66%.
For `O=C(Cc1ccsc1)N1CCN(CCOc2ccccc2)CC1`, the cytotoxicity at 10 µM was -4.6%.
As to `CCN(Cc1nccn1C)C(=O)c1ccc(NCC(C)C)nc1`, the cytotoxicity at 10 µM is -2.2%.
To `NC(=O)N1CCCC(C(=O)N2CCN(c3nsc4ccccc34)CC2)C1` (stereo not drawn) belongs 7.86%.
Next, `CC1(C)CNC(=O)c2nc(-c3n[nH]c(=O)[nH]3)[nH]c2C1`: -4.07%; `CCN(CC)Cc1cc(C(=O)N2CC(C)(C)[C@@](C)(O)C2)c(C)o1`: 1.07%.
In the case of `CC1(C)Cc2c(cnn2-c2cccc(F)c2)C(NC2CCSCC2)C1` (stereo not drawn), the cytotoxicity at 10 µM is -142%.
To `Cc1nn(C)cc1-c1ccnc(N(C)Cc2cccs2)n1` belongs 19%; to `O=C1CC[C@H]2CN(Cc3ncc[nH]3)CC[C@H]2N1CC1CCNCC1`, 11.6%.
Regarding `COc1cccc([C@H]2CN(CCCS(=O)(=O)N(C)C)C[C@@H]2N)c1`, the cytotoxicity at 10 µM was -1.18%.
Next, `COc1cc(F)ccc1C(C(=O)O)N(C)CCN1CCOCC1` (stereo not drawn): -12.9%.
For the compound `CC(C)CN1CCCn2nc(CNC(=O)Cc3cccc(O)c3)cc2C1`, the cytotoxicity at 10 µM was found to be 4.69%.
Next, `O=C(NCC(F)F)c1ccc(S(=O)(=O)NCCc2cn[nH]c2)cc1`: 5.5%; `COCc1nc2ncc3c(=O)n(-c4ccc(C(C)=O)cc4)ccc3n2n1`: -7.03%.
To `Cc1cccc(C(=O)NCc2cccnc2N(C)C)n1` belongs 0.72%; to `Cc1oc(C(=O)O)cc1S(=O)(=O)Nc1ccc(Cl)c(F)c1`, -5.92%.
To `CCn1c(C(=O)N2CCN(CC(C)O)CC2)cc2ccccc21` (stereo not drawn) belongs -8.96%.
As to `Cc1cc(C(=O)N2CCCCC2c2nc(C)cs2)[nH]n1` (stereo not drawn), the cytotoxicity at 10 µM is -8.13%.
For the compound `Cc1nc(C)n(CC2CN(Cc3cccc4c3OCCO4)CCO2)n1` (stereo not drawn), the cytotoxicity at 10 µM was -1.99%.
To `CCc1ncc2c(n1)CN(Cc1nc(-c3ccsc3)no1)CC2` belongs -4.99%; to `CC(C)NC(=O)CS(=O)(=O)Cc1cc(Cl)c2c(c1)OCCO2`, -4.53%; to `N#Cc1ccccc1CN1CCCCC1Cn1cncn1` (stereo not drawn), -4.13%.
For `COc1ccc(F)cc1C(=O)N(C)Cc1cc(C)on1`, the cytotoxicity at 10 µM amounted to 0.35%.
Next, `CNCc1ccc([C@@H]2CN(C(C)=O)C[C@H]2C(=O)N(C)C)cc1`: 3%; `Cc1ccc(CN2C(=O)CCC23CCC(NC2CCOC2)CC3)cc1` (stereo not drawn): -3.04%; `O=C(c1ccco1)N1C[C@@H]2[C@@H](C1)OCC(=O)N2Cc1cccnc1`: 3.04%.
To `O=C1CCC2(CCN(c3ncc(F)cn3)CC2)N1Cc1ccncc1` belongs 5.02%.
With `Cc1noc([C@H]2C[C@H]3OCC[C@H]3N(Cc3ccc(F)cc3)C2)n1`, the cytotoxicity at 10 µM is -76.4%.
Next, `COCC1c2c(cnn2C)CCN1Cc1ccco1` (stereo not drawn): 2.32%.
To `O=C(N[C@@H]1CN[C@H]2CCCO[C@H]21)c1cccnc1` belongs 5.25%; to `CC(=O)N1[C@H](Cn2cncn2)C[C@@H]2CN(Cc3cccnc3)CC[C@@H]21`, 3.16%; to `CCOCC1CN(C(=O)c2ccncn2)Cc2cnn(CC)c21` (stereo not drawn), -68.3%.
Consider `O=C(N[C@@H]1CN(c2ncccn2)C[C@@H]2CCCO[C@@H]21)c1ccncc1`, for which the cytotoxicity at 10 µM was 2.29%.
To `COCC1CN(CC2CC2)Cc2nccn2C1` (stereo not drawn) belongs -76%.
To `O=C(c1ccno1)N1CCc2ncnc(-c3ccncc3)c2CC1` belongs 6.59%.
To `Cc1cccc(CN2C[C@@H]3COC[C@]3(CNC(=O)C3CC3)C2)c1` belongs -107%; to `COC[C@]12COC[C@H]1CN(Cc1cc(OC)cc(OC)c1)C2`, -6.33%; to `Cc1cccc(CN2C[C@H](OCc3ccccn3)[C@H]3COC[C@H]32)n1`, -92.6%.
Consider `Cn1cc(C(=O)N2CC[C@@H]3[C@@H]2CCN3Cc2ccncc2)cn1`, for which the cytotoxicity at 10 µM was -75.3%.
To `c1cc(COC[C@]23COC[C@H]2CN(Cc2ccsc2)C3)ccn1` belongs -90.9%; to `Cc1ccc(N2CCCc3sc(C(=O)NCCC#N)nc32)nn1`, 11.6%; to `COCC(=O)N1C[C@@H](OCc2ccncc2)[C@@H]2OCCC[C@@H]21`, -0.182%.
Next, `Cc1cccc(CN2CCc3nnc(CN4CCCC4=O)n3CC2)n1`: 5.31%; `CN1CCS(=O)(=O)[C@@H]2CCN(C(=O)CC(C)(C)C)CC[C@@H]21`: 1.2%; `O=C(c1ccncc1)N1CCCn2c(CN3CCCC3)nnc2C1`: -76.9%.
To `CN1C[C@H](NC(=O)c2cscn2)[C@@H]2OCCC[C@@H]21` belongs -112%; to `O=C1Nc2ccccc2CN(CC=Cc2ccccc2)C12CCNC2` (stereo not drawn), 2.96%.
